Compound activity as filed in PubChem.
An excerpt weighted towards active compounds, which were near 6.4% of everything screened.
NR3A LBD binder – NR3A (human) ligand-binding domain modulation. 340,000 tested, 2.5% active. AID 1259313. Tm shift relative to glycine control, % at 25 µM. NR3A LBD differential scanning fluorimetry, Tm shift; 0% = protein alone, 100% = glycine-bound protein;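 active = melting temperature shift of at least 10% of the positive control shift, at one fixed dose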
Tb MetRS inh – blocks T. brucei methionyl-tRNA synthetase activity; purified T. brucei MetRS, ATP depletion, Kinase-Glo luminescence; inhibition, % at 11.9 µM; 360,000 tested, 0.4% active; AID 624268;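 active = inhibition above a per-plate cutoff of the control wells' mean inhibition plus 3 SD, cut at about 5.5% in these data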;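 note: 0% = DMSO wells median and 100% = median of wells with control inhibitor compound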
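Material: parasite MetRS enzyme / Replication: singlicate, one well per compound / Signal: luminescence of leftover ATP / Schedule: 2 h aminoacylation at 25 °C after 15 min preincubation / Medium: HEPES-MgCl2-KCl buffer plus DTT, spermine, BSA, pyrophosphatase / Doses: 11.9 µM single point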
CHOP inh – blocks CHOP induction under ER stress; CHO-K1 CHOP-promoter luciferase, tunicamycin-induced, 15-18 h; inhibition, % at 10 µM; 220,000 tested, 3.8% active;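 active = compounds that reduced the stress-induced luciferase reporter signal by more than about 70% of percent inhibition, limit read from the data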;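 note: 0% = tunicamycin plus vehicle and 100% = wells without tunicamycin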
WT yeast gro inh – growth inhibition of WT yeast, mitochondrial fusion screen | inhibition, % at 10 µM | mitochondrial fusion phenotypic screen, WT strain | 190,000 tested, 2.1% active; in the data active = inhibition above about 58%; tested in S. cerevisiae
EBV gp42 block – EBV gp42 inhibition. Q1HVG2. Fluorescence polarization binding assay, mP read-out. 220,000 tested, 0.42% active. AID 1085. inhibition, % (tested at 21.74 µM); in the data active = inhibition above about 50%
Target sequence (Q1HVG2 whole entry, looked up): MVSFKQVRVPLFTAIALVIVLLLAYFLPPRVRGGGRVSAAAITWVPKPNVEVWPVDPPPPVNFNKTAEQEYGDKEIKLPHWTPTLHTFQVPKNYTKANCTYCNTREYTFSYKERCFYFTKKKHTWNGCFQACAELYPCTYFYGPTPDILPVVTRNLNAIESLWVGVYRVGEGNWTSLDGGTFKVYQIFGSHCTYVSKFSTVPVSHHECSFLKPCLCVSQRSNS
MPTP inh – blocks calcium-induced mitochondrial swelling; isolated mouse mitochondria, Ca2+ swelling absorbance, 30 min; inhibition, % at 10 µM; 360,000 tested, 1.4% active; AID 602449;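 active = inhibition of 50% or more, scaled per plate between neutral and stimulator controls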;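 note: 0% = DMSO wells given calcium and 100% = 1 mM EGTA wells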
* hit, by the source's call; x = no result shown.

SMILES	NR3A LBD binder	Tb MetRS inh	CHOP inh	WT yeast gro inh	EBV gp42 block	MPTP inh
CC(C)=CCc1cc(-c2oc3cc(O)cc(O)c3c(=O)c2O)ccc1O	21*	1	x	x	x	4
COC(=O)Sc1nnc(-c2ccc(Br)cc2)o1	x	x	91*	9	18	x
COc1cccc(/C=N/Nc2ncnc3scc(-c4ccccc4)c23)c1O	-7	0	75*	-6	-7	19
CCC(C(=O)NC1CCCC1)N(Cc1ccc2c(c1)OCO2)C(=O)c1snc(C(N)=O)c1N (configuration not stated)	-1	0	7	-2	-10	-2
Oc1cc(O)cc(-c2cc3ccc(O)cc3o2)c1	16*	1	x	x	x	0
CCOCCn1c(CN2CCCC(C)C2)nc2c1c(=O)n(C)c(=O)n2C (configuration not stated)	4	-1	-6	x	-16	5
CCN(CC(=O)Nc1cc(Cl)ccc1C)C(=O)CCS(=O)(=O)c1ccc(C)cc1	1	-1	x	x	x	0
COc1ccc(-c2n[nH]c(C)c2-c2ccc(Cl)cc2)c(O)c1OC	-18	-1	90*	36	8	9
COc1cc(C(=O)NCC(=O)N/N=C/c2ccc(-c3ccc([N+](=O)[O-])cc3)o2)cc(OC)c1OC	14*	-1	x	x	x	-2
CCN(CC)CCNCc1ccc(-c2ccc(Cl)cc2)o1	2	0	82*	18	-10	1
O=S(=O)(NCCc1csc(-c2ccc(C(F)(F)F)cc2)n1)c1ccc2c(c1)OCCO2	-4	0	81*	74*	0	1
O=C(CSCC(=O)NN=Cc1ccccc1O)NN=Cc1ccccc1O	26*	1	x	x	x	-2
Cc1cc(NC(=O)Nc2ccc(Cl)cc2)n(C)n1	2	1	x	x	x	2
Cn1c(SCC(=O)Nc2ccc(F)cc2)nc2c([nH]c3ccccc32)c1=O	0	0	85*	3	-5	-2
CCOC(=O)/C(C#N)=C\c1cc(C)n(-c2ccccc2)c1C	-2	-2	41	-9	-7	0
CN1CCN(S(=O)(=O)c2ccc(NC(=O)c3ccccc3Cl)cc2)CC1	-1	-1	x	x	x	-1
CC(NC(=O)c1ccco1)C(=O)N1CCN(C(c2ccccc2)c2ccccc2)CC1 (configuration not stated)	11*	0	x	x	x	0
CCCCCC(O)(CCCCC)C(=O)NNc1ccccc1	1	-1	91*	-15	-7	0
O=C(NC(=S)Nc1nc2ccccc2s1)c1cccs1	27*	0	-9	34	-14	8
O=C(Oc1ccc(/C=N/NC(=O)c2ccccc2F)cc1)c1ccccc1	1	0	x	x	x	0
CCc1ccc(C)c(OC(=O)c2cncc(Br)c2)c1	2	0	x	x	x	1
Cc1cccc(CSc2ncnc3nc[nH]c23)c1	0	0	-1	11	-1	-2
Cc1cc(NS(=O)(=O)c2ccc(NC(=S)NC(=O)c3cccc(S(=O)(=O)N(C)C)c3)cc2)no1	1	0	-1	-10	-9	1
Cc1ccc(N2C(=O)C3C(C(=O)c4ccccc4)=NN(c4ccccc4)C3C2=O)cc1 (configuration not stated)	-8	-1	12	19	53*	3
COc1ccc(-c2csc(NC(=O)CSc3nc(C)cs3)n2)cc1	-4	-2	17	-18	-2	31
C=CCSc1nnc(NC(=O)COc2ccccc2)s1	0	0	3	2	3	-1
CSc1nsc2nc(=O)c(/C=C3\C(C)=Nc4ccc(C)cc43)c(N)n12	21*	4	1	23	5	3
NC(CO)c1csc(NC(=O)Nc2cccc(Cl)c2)n1 (configuration not stated)	x	0	x	x	x	2
